From ChEMBL document CHEMBL4339207, “Kinase inhibitions in pyrido[4,3-h] and [3,4-g]quinazolines: Synthesis, SAR and molecular modeling studies” (Bioorg Med Chem, 2019)

Experiments:
[1] = target: T1, Glycogen synthase kinase-3 (Sus scrofa) (UniProt B2LUN4+I6LNT8); assay: Inhibition of porcine brain GSK3alpha/beta assessed as residual activity at 10 uM using YRRAAVPPSPSLSRHSSPHQSpEDEEE as substrate in presence of [gamma33P]ATP relative to control
Outline: (§1)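 Radiometric kinase assay (method A, ³³P). GSK-3α/β affinity-purified from porcine brain (Sus scrofa domesticus). Inhibitors tested at 10 µM and 1 µM. Result reported as % residual kinase activity. Assays run in triplicate.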

[2] = target: Dual specificity tyrosine-phosphorylation-regulated kinase 1A (Rattus norvegicus) (UniProt Q63470); assay: Inhibition of rat DYRK1A kinase domain (1 to 499 residues) expressed in bacteria assessed as residual activity at 10 uM using KKISGRLSPIMTEQ as substrate in presence of [gamma33P]ATP relative to control
[3] = target: T2, Cyclin-dependent kinase 5/CDK5 activator 1 (Homo sapiens) (UniProt Q00535+Q15078); assay: Inhibition of recombinant human CDK5/p25 expressed in bacteria assessed as residual activity at 10 uM using histone H1 as substrate in presence of [gamma33P]ATP relative to control
T2 sequence (Q00535 whole entry): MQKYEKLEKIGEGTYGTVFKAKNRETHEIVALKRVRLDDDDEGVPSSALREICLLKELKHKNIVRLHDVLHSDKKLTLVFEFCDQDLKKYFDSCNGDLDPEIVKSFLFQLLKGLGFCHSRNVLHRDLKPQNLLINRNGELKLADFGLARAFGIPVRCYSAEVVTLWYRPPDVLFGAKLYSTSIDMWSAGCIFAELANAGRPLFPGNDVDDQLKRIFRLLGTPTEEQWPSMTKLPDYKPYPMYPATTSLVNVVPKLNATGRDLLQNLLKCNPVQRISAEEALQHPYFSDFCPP
T2 sequence (Q15078 99-307 partner limits assumed): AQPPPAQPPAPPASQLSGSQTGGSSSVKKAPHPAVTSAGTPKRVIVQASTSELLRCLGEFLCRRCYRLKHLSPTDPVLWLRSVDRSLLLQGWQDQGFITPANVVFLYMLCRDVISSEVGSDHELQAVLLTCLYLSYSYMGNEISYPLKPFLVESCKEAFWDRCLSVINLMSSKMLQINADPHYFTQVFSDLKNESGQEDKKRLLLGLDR
Outline: (§2)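 Recombinant human CDK5/p25 expressed in bacteria was used with histone H1 as substrate in a ³³P radioassay. Residual activity (%) was measured at 10 µM and 1 µM compound, in triplicate.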

Sus scrofa [4] = species: Sus scrofa; assay: Inhibition of porcine brain CK1delta/epsilon assessed as residual activity at 1 uM using RRKHAAIGSpAYSITA as substrate in presence of [gamma33P]ATP relative to control
[5] = target: Dual specificity protein kinase CLK1 (Mus musculus) (UniProt P22518); assay: Inhibition of recombinant mouse CLK1 expressed in bacteria assessed as residual activity at 1 uM using GRSRSRSRSRSR as substrate in presence of [gamma33P]ATP relative to control
Chain of Dual specificity protein kinase CLK1 (Mus musculus) (P22518 whole entry, looked up): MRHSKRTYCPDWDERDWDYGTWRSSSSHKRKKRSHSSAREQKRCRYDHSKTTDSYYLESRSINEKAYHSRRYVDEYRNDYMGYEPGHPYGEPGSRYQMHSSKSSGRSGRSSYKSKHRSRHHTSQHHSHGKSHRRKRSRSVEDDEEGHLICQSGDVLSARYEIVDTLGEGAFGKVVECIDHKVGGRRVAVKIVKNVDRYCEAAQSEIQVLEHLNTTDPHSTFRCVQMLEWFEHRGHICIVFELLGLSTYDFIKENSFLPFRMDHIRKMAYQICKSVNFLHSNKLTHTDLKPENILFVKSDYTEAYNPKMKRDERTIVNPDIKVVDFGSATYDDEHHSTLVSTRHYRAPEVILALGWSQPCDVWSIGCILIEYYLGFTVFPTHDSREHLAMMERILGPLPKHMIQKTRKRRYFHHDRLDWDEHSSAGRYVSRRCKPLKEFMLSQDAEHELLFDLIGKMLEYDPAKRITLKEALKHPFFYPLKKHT

[6] = target: T1, Glycogen synthase kinase-3 (Sus scrofa); assay: Inhibition of porcine brain GSK3alpha/beta assessed as residual activity at 1 uM using YRRAAVPPSPSLSRHSSPHQSpEDEEE as substrate in presence of [gamma33P]ATP relative to control; outline: as §1
[7] = target: Dual specificity protein kinase CLK1 (Mus musculus) (UniProt P22518); assay: Inhibition of recombinant mouse CLK1 expressed in bacteria assessed as residual activity at 10 uM using GRSRSRSRSRSR as substrate in presence of [gamma33P]ATP relative to control
[8] = target: T2, Cyclin-dependent kinase 5/CDK5 activator 1 (Homo sapiens); assay: Inhibition of recombinant human CDK5/p25 expressed in bacteria assessed as residual activity at 1 uM using histone H1 as substrate in presence of [gamma33P]ATP relative to control; outline: as §2
Sus scrofa [9] = species: Sus scrofa; assay: Inhibition of porcine brain CK1delta/epsilon assessed as residual activity at 10 uM using RRKHAAIGSpAYSITA as substrate in presence of [gamma33P]ATP relative to control
[10] = target: Dual specificity tyrosine-phosphorylation-regulated kinase 1A (Rattus norvegicus) (UniProt Q63470); assay: Inhibition of rat DYRK1A kinase domain (1 to 499 residues) expressed in bacteria assessed as residual activity at 1 uM using KKISGRLSPIMTEQ as substrate in presence of [gamma33P]ATP relative to control
[11] = target: Dual specificity tyrosine-phosphorylation-regulated kinase 1A (Rattus norvegicus) (UniProt Q63470); assay: Inhibition of recombinant full-length rat N-terminal GST-tagged DYRK1A was expressed in Escherichia coli assessed as residual activity at 10 uM using DYRKtide as substrate measured after 60 mins by ADP-Glo luminescence assay relative to control
[12] = target: T2, Cyclin-dependent kinase 5/CDK5 activator 1 (Homo sapiens); assay: Inhibition of recombinant human full-length N-terminal GST-tagged CDK5/p25 expressed in baculovirus infected Sf9 insect cells assessed as residual activity at 1 uM using histone H1 as substrate measured after 10 mins relative to control
[13] = target: T3, Dual specificity protein kinase CLK1 (Homo sapiens, UniProt P49759); assay: Inhibition of recombinant human N-terminal GST-tagged CLK1 (129 to end residues) expressed in baculovirus infected Sf9 insect cells assessed as residual activity at 10 uM using MBP as substrate measured after 60 mins by ADP-Glo luminescence assay relative to control
Target sequence in this assay (P49759 whole entry, looked up): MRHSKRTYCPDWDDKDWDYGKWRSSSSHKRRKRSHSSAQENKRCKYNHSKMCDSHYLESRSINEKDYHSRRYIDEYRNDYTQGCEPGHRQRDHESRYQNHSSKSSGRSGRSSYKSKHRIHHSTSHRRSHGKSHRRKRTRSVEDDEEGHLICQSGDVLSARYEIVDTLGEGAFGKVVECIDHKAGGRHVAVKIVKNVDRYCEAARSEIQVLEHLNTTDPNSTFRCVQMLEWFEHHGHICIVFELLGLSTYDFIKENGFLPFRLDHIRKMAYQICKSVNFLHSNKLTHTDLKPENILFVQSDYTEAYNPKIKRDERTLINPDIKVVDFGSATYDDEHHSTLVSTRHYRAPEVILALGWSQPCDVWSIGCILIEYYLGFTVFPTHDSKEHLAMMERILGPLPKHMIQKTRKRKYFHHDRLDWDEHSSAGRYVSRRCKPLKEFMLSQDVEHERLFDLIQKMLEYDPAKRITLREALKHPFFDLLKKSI

[14] = target: Dual specificity tyrosine-phosphorylation-regulated kinase 1A (Rattus norvegicus) (UniProt Q63470); assay: Inhibition of recombinant full-length rat N-terminal GST-tagged DYRK1A was expressed in Escherichia coli assessed as residual activity at 1 uM using DYRKtide as substrate measured after 60 mins by ADP-Glo luminescence assay relative to control
[15] = target: T3, Dual specificity protein kinase CLK1; assay: Inhibition of recombinant human N-terminal GST-tagged CLK1 (129 to end residues) expressed in baculovirus infected Sf9 insect cells assessed as residual activity at 1 uM using MBP as substrate measured after 60 mins by ADP-Glo luminescence assay relative to control
Target sequence in this assay (P49759 whole entry, looked up): as above

[16] = target: T2, Cyclin-dependent kinase 5/CDK5 activator 1 (Homo sapiens); assay: Inhibition of recombinant human full-length N-terminal GST-tagged CDK5/p25 expressed in baculovirus infected Sf9 insect cells assessed as residual activity at 10 uM using histone H1 as substrate measured after 10 mins relative to control
[17] = target: T3, Dual specificity protein kinase CLK1; assay: Inhibition of recombinant human N-terminal GST-tagged CLK1 (129 to end residues) expressed in baculovirus infected Sf9 insect cells sing MBP as substrate measured after 60 mins by ADP-Glo luminescence assay
Target sequence in this assay (P49759 whole entry): as the sequence (P49759 whole entry, looked up) above

[18] = target: T4, Glycogen synthase kinase-3 (Homo sapiens) (UniProt P49840+P49841); assay: Inhibition of GSK3 (unknown origin) assessed as residual activity at 1 uM relative to control
T4 sequence (P49840 whole entry, looked up): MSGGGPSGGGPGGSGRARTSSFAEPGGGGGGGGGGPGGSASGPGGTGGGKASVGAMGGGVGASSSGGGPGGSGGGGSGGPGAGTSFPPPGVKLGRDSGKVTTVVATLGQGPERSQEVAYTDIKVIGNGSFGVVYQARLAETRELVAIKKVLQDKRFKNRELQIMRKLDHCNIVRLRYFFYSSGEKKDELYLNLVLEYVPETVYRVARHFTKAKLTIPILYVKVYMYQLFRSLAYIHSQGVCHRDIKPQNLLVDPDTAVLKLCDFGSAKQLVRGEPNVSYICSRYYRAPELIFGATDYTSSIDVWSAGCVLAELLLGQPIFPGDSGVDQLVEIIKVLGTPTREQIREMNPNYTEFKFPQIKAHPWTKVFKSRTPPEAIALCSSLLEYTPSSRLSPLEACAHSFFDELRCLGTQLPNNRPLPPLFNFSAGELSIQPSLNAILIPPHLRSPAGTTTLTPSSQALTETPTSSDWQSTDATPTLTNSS
T4 sequence (P49841 whole entry, looked up): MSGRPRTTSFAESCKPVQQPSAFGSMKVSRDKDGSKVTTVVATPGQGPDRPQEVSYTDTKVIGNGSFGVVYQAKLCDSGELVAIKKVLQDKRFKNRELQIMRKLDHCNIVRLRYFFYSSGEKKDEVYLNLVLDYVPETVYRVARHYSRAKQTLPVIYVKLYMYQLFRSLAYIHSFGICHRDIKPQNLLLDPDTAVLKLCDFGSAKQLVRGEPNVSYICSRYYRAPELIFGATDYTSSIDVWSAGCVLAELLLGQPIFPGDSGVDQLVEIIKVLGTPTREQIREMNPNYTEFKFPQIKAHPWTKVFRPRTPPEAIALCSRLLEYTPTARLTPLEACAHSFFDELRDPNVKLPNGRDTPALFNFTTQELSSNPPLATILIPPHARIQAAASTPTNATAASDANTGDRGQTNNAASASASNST

[19] = target: T5, Casein kinase I (Homo sapiens) (UniProt Q9HCP0+P78368+P48730+P49674+P48729); assay: Inhibition of CK1 (unknown origin) assessed as residual activity at 1 uM relative to control
[20] = target: T5, Casein kinase I (Homo sapiens); assay: Inhibition of CK1 (unknown origin) assessed as residual activity at 10 uM relative to control
[21] = target: T4, Glycogen synthase kinase-3 (Homo sapiens); assay: Inhibition of GSK3 (unknown origin) assessed as residual activity at 10 uM relative to control
[22] = target: Dual specificity tyrosine-phosphorylation-regulated kinase 1A (Rattus norvegicus, UniProt Q63470); assay: Inhibition of recombinant full-length rat N-terminal GST-tagged DYRK1A was expressed in Escherichia coli using DYRKtide as substrate measured after 60 mins by ADP-Glo luminescence assay
[23] = target: Dual specificity protein kinase CLK1 (Mus musculus, UniProt P22518); assay: Inhibition of recombinant mouse CLK1 expressed in bacteria using GRSRSRSRSRSR as substrate in presence of [gamma33P]ATP
Chain of Dual specificity protein kinase CLK1 (Mus musculus, UniProt P22518) (P22518 whole entry): as the sequence (P22518 whole entry, looked up) above

Structure (SMILES) | Activity [1] [%] | Activity [2] [%] | Activity [3] [%] | Activity (Sus scrofa [4]) [%] | Activity [5] [%] | Activity [6] [%] | Activity [7] [%] | Activity [8] [%] | Activity (Sus scrofa [9]) [%] | Activity [10] [%] | further results
CC(C)N(CNc1ncc2cc3cnccc3c([N+](=O)[O-])c2n1)C(C)C | 1 | 46 | 61 | 74 | 44 | 53 | 5 | 99 | 38 | 69 | –
Nc1ncc2ccc3ccncc3c2n1 | – | – | – | – | – | – | – | – | – | – | Activity [11]: 25%; Activity [12]: 100%; Activity [13]: 9%; Activity [14]: 71%; Activity [15]: 48%; Activity [16]: 63%; IC50 [17]: 1.48 µM; Activity [18]: 98%; Activity [19]: 64%; Activity [20]: 22%; Activity [21]: 75%; IC50 [22]: 2.18 µM
Nc1ncc2cc3cnccc3c([N+](=O)[O-])c2n1 | 25 | 5 | 56 | 41 | 6 | 74 | 2 | 88 | 9 | 36 | –
CN(C)CNc1ncc2cc3cnccc3c([N+](=O)[O-])c2n1 | 15 | 4 | 41 | 100 | 13 | 73 | 6 | 99 | 38 | 39 | IC50 [23]: 0.087 µM
CN(C)/C=N/c1ncc2cc3cnccc3c([N+](=O)[O-])c2n1 | 30 | 31 | 59 | 100 | 33 | 86 | 3 | 94 | 53 | 100 | –
CC(C)N(/C=N/c1ncc2cc3cnccc3c([N+](=O)[O-])c2n1)C(C)C | 15 | 46 | 45 | 96 | 53 | 73 | 1 | 100 | 60 | 95 | –
